Measured values from ChEMBL document CHEMBL3091449, “Synthesis and antimicrobial profile of N-substituted imidazolium oximes and their monoquaternary salts against multidrug resistant bacteria” (2013).
Converted amounts (≈) assume the structure as drawn.

Key:
Assay type in all cases: functional
Enterobacter cloacae [1] = assay: Antibacterial activity against CTX-15 expressing Enterobacter cloacae isolate 51 after 18 to 24 hrs by two-fold broth microdilution assay
Aeromonas hydrophila [2] = assay: Antibacterial activity against TEM-1/SHV-12 expressing Aeromonas hydrophila isolate 268 after 18 to 24 hrs by two-fold broth microdilution assay
Summary of the method: (§1)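 CLSI two-fold broth microdilution was used. Compounds were dissolved in DMSO, brought to 10 mg/mL in medium, then serially diluted in Mueller Hinton broth over 400–0.09 µg/mL. Overnight MHB cultures were diluted to 10^6 CFU/mL, and 10 µL was added per well. Plates were incubated 18–24 h at 37 °C, then 0.2 mg/mL INT was added for 30 min at 37 °C. MIC was the lowest concentration with no visible growth or pink colour, triplicate.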

Enterobacter cloacae [3] = assay: Antibacterial activity against TEM-1/SHV-12 expressing Enterobacter cloacae isolate 306 after 18 to 24 hrs by two-fold broth microdilution assay
Escherichia coli [4] = assay: Antibacterial activity against […] expressing Escherichia coli isolate 235 after 18 to 24 hrs by two-fold broth microdilution assay
Summary of the method: (§2)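 CLSI two-fold broth microdilution. Compounds dissolved in DMSO, 10 mg/mL stock, serially diluted to 400–0.09 µg/mL in Mueller Hinton broth. Wells inoculated with 10^6 CFU/mL bacteria and incubated 18–24 h at 37 °C. 0.2 mg/mL INT added for 30 min. MIC taken as the lowest concentration with no visible growth or pink colour. Triplicate.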

Kluyvera intermedia = assay: Antibacterial activity against TEM-1/SHV-12/[…] expressing Enterobacter intermedius isolate 243 after 18 to 24 hrs by two-fold broth microdilution assay; summary of the method: as §1
Escherichia coli [5] = assay: Antibacterial activity against TEM-1/SHV-12 expressing Escherichia coli isolate 237 after 18 to 24 hrs by two-fold broth microdilution assay; summary of the method: as §2
Aeromonas caviae [6] = assay: Antibacterial activity against TEM-1/CTX-M-15 expressing Aeromonas caviae isolate 260 after 18 to 24 hrs by two-fold broth microdilution assay; summary of the method: as §1
Acinetobacter baumannii = assay: Antibacterial activity against SIM-1 expressing Acinetobacter baumannii isolate 170 after 18 to 24 hrs by two-fold broth microdilution assay; summary of the method: as §2
Escherichia coli [7] = assay: Antibacterial activity against […] expressing Escherichia coli isolate 4024 after 18 to 24 hrs by two-fold broth microdilution assay; summary of the method: as §2
Enterobacter cloacae [8] = assay: Antibacterial activity against TEM-1/CTX-M-15 expressing Enterobacter cloacae isolate 62 after 18 to 24 hrs by two-fold broth microdilution assay
[9] = system: Stenotrophomonas maltophilia; assay: Antibacterial activity against […] expressing Stenotrophomonas maltophilia isolate 125 after 18 to 24 hrs by two-fold broth microdilution assay; summary of the method: as §1
Pseudomonas aeruginosa [10] = assay: Antibacterial activity against GIM-1 expressing Pseudomonas aeruginosa isolate 197 after 18 to 24 hrs by two-fold broth microdilution assay; summary of the method: as §1
Klebsiella pneumoniae [11] = assay: Antibacterial activity against TEM-1/SHV-12 expressing Klebsiella pneumoniae isolate 303 after 18 to 24 hrs by two-fold broth microdilution assay; summary of the method: as §1
Aeromonas caviae [12] = assay: Antibacterial activity against […] expressing Aeromonas caviae isolate 258 after 18 to 24 hrs by two-fold broth microdilution assay; summary of the method: as §1
Staphylococcus aureus [13] = assay: Antibacterial activity against Staphylococcus aureus ATCC 25923 assessed as diameter of zone of inhibition at 250 ug/disc after 24 hrs by disc diffusion method; details: ATCC 25923, 24 h, read-out: DIZ
Summary of the method: (§3)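 Bacteria were grown overnight at 37 °C in TSB to about 10^6 cfu/mL, and 100 µL was spread on Mueller Hinton agar. Sterile 6 mm discs were each loaded with 25 µL of a 10 mg/mL stock in 96% ethanol, giving 250 µg/disc. Ethanol served as the negative control. Plates were incubated 24 h at 37 °C. Inhibition zone diameter was measured including the disc, in triplicate, as mean ± SE.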

Escherichia coli [14] = assay: Antibacterial activity against Escherichia coli FNSST 982 assessed as diameter of zone of inhibition at 250 ug/disc after 24 hrs by disc diffusion method; details: FNSST 982, 24 h, read-out: DIZ; summary of the method: as §3
Aeromonas hydrophila [15] = assay: Antibacterial activity against Aeromonas hydrophila FNSST 014 assessed as diameter of zone of inhibition at 250 ug/disc after 24 hrs by disc diffusion method; details: FNSST 014, 24 h, read-out: DIZ; summary of the method: as §3
Enterococcus faecalis [16] = assay: Antibacterial activity against Enterococcus faecalis ATCC 29212 after 18 to 24 hrs by two-fold broth microdilution assay; summary of the method: as §1
Aeromonas hydrophila [17] = assay: Antibacterial activity against Aeromonas hydrophila FNSST 014 after 18 to 24 hrs by two-fold broth microdilution assay; summary of the method: as §1
Pseudomonas aeruginosa [18] = assay: Antibacterial activity against Pseudomonas aeruginosa FNSST 982 after 18 to 24 hrs by two-fold broth microdilution assay; summary of the method: as §1
Pseudomonas aeruginosa [19] = assay: Antibacterial activity against Pseudomonas aeruginosa FNSST 982 assessed as diameter of zone of inhibition at 250 ug/disc after 24 hrs by disc diffusion method; details: FNSST 982, 24 h, read-out: DIZ; summary of the method: as §3
Escherichia coli [20] = assay: Antibacterial activity against Escherichia coli FNSST 982 after 18 to 24 hrs by two-fold broth microdilution assay; summary of the method: as §1
Bacillus cereus [21] = assay: Antibacterial activity against Bacillus cereus ATCC 11778 after 18 to 24 hrs by two-fold broth microdilution assay; summary of the method: as §1
Klebsiella pneumoniae [22] = assay: Antibacterial activity against Klebsiella pneumoniae FNSST 011 after 18 to 24 hrs by two-fold broth microdilution assay; summary of the method: as §1
Klebsiella pneumoniae [23] = assay: Antibacterial activity against Klebsiella pneumoniae FNSST 011 assessed as diameter of zone of inhibition at 250 ug/disc after 24 hrs by disc diffusion method; details: FNSST 011, 24 h, read-out: DIZ; summary of the method: as §3
Enterococcus faecalis [24] = assay: Antibacterial activity against Enterococcus faecalis ATCC 29212 assessed as diameter of zone of inhibition at 250 ug/disc after 24 hrs by disc diffusion method; details: ATCC 29212, 24 h, read-out: DIZ; summary of the method: as §3
Candida albicans = assay: Antifungal activity against Candida albicans ATCC 10231 assessed as diameter of zone of inhibition at 250 ug/disc after 48 hrs by disc diffusion method; details: ATCC 10231, 48 h, read-out: DIZ
Summary of the method: (§4)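 Fungi were grown overnight at 30 °C in Sabouraud dextrose broth to 10^4 cfu/mL, and 100 µL was spread on Sabouraud dextrose agar. 6 mm discs carried 250 µg (25 µL of a 10 mg/mL stock in 96% ethanol), with ethanol as the negative control. Incubation was at 30 °C for 48 h (yeast) or 72 h (molds). Zone diameter was read including the disc, in triplicate, mean ± SE.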

Clostridium perfringens [25] = assay: Antibacterial activity against Clostridium perfringens FNSST 4999 assessed as diameter of zone of inhibition at 250 ug/disc after 24 hrs by disc diffusion method; details: FNSST 4999, 24 h, read-out: DIZ
Summary of the method: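 Disc diffusion per CLSI: 100 µL of 10^6 cfu/mL bacterial suspension spread on Mueller Hinton agar. 6 mm discs loaded with 25 µL of 10 mg/mL compound stock in 96% ethanol (250 µg/disc); ethanol as negative control. Incubated 24 h at 37 °C. Inhibition zone diameter measured in mm including the disc, triplicate, reported as mean ± SE.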

Talaromyces funiculosus = assay: Antifungal activity against Penicillium funiculosum FNSST 3724 assessed as diameter of zone of inhibition at 250 ug/disc after 72 hrs by disc diffusion method; details: FNSST 3724, 72 h, read-out: DIZ; summary of the method: as §4
Clostridium perfringens [26] = assay: Antibacterial activity against Clostridium perfringens FNSST 4999 after 18 to 24 hrs by two-fold broth microdilution assay; summary of the method: as §2
Bacillus cereus [27] = assay: Antibacterial activity against Bacillus cereus ATCC 11778 assessed as diameter of zone of inhibition at 250 ug/disc after 24 hrs by disc diffusion method; details: ATCC 11778, 24 h, read-out: DIZ; summary of the method: as §3
Aspergillus fumigatus = assay: Antifungal activity against Aspergillus fumigatus FNSST 3833 assessed as diameter of zone of inhibition at 250 ug/disc after 72 hrs by disc diffusion method; details: FNSST 3833, 72 h, read-out: DIZ; summary of the method: as §4
Staphylococcus aureus [28] = assay: Antibacterial activity against Staphylococcus aureus ATCC 25923 after 18 to 24 hrs by two-fold broth microdilution assay; summary of the method: as §1

Row | Structure (SMILES) | MIC (Enterobacter cloacae [1]) [µg/mL] | MIC (Aeromonas hydrophila [2]) [µg/mL] | MIC (Enterobacter cloacae [3]) [µg/mL] | MIC (Escherichia coli [4]) [µg/mL] | MIC (Kluyvera intermedia) [µg/mL] | MIC (Escherichia coli [5]) [µg/mL] | MIC (Aeromonas caviae [6]) [µg/mL] | MIC (Acinetobacter baumannii) [µg/mL] | MIC (Escherichia coli [7]) [µg/mL] | MIC (Enterobacter cloacae [8]) [µg/mL] | MIC [9] [µg/mL] | MIC (Pseudomonas aeruginosa [10]) [µg/mL] | MIC (Klebsiella pneumoniae [11]) [µg/mL] | MIC (Aeromonas caviae [12]) [µg/mL] | further results
1 | C[C@@H](O)[C@H]1C(=O)N2C(C(=O)O)=C(S[C@@H]3CN[C@H](C(=O)N(C)C)C3)[C@H](C)[C@H]12 [MEROPENEM] | 0.25 (≈ 0.652 µM) | 0.06 (≈ 0.156 µM) | 0.25 (≈ 0.652 µM) | 0.12 (≈ 0.313 µM) | 0.12 (≈ 0.313 µM) | 1 (≈ 2.61 µM) | 1 (≈ 2.61 µM) | 16 (≈ 41.7 µM) | 0.12 (≈ 0.313 µM) | 0.5 (≈ 1.3 µM) | 128 (≈ 334 µM) | > 8 | 0.12 (≈ 0.313 µM) | 0.125 (≈ 0.326 µM) | 
2 | CC(C)(O/N=C(\C(=O)N[C@@H]1C(=O)N2C(C(=O)[O-])=C(C[n+]3ccccc3)CS[C@H]12)c1csc(N)n1)C(=O)O [CEFTAZIDIME] | 16 (≈ 29.3 µM) | 64 (≈ 117 µM) | > 256 | 64 (≈ 117 µM) | 8 (≈ 14.6 µM) | 8 (≈ 14.6 µM) | 128 (≈ 234 µM) | > 256 | 16 (≈ 29.3 µM) | > 256 | 128 (≈ 234 µM) | 256 (≈ 468 µM) | 128 (≈ 234 µM) | 4 (≈ 7.32 µM) | 
3 | O=C(O)c1cn(C2CC2)c2cc(N3CCNCC3)c(F)cc2c1=O [CIPROFLOXACIN] |  | 2 (≈ 6.04 µM) |  |  | 0.5 (≈ 1.51 µM) |  | 1 (≈ 3.02 µM) | 0.5 (≈ 1.51 µM) |  |  |  | > 4 | 2 (≈ 6.04 µM) | 0.5 (≈ 1.51 µM) | 
4 | Cc1ccc(-n2ccnc2/C=N/O)cc1 |  |  |  |  |  |  |  |  |  |  |  |  |  |  | zone of inhibition at 250 µg/disc (Staphylococcus aureus [13]): 18.5 mm; zone of inhibition at 250 µg/disc (Escherichia coli [14]): 14.9 mm; zone of inhibition at 250 µg/disc (Aeromonas hydrophila [15]): 15.7 mm; MIC (Enterococcus faecalis [16]): 50 µg/mL (≈ 248 µM); MIC (Aeromonas hydrophila [17]): 25 µg/mL (≈ 124 µM); MIC (Pseudomonas aeruginosa [18]): 50 µg/mL (≈ 248 µM); zone of inhibition at 250 µg/disc (Pseudomonas aeruginosa [19]): 10.9 mm; MIC (Escherichia coli [20]): 25 µg/mL (≈ 124 µM); MIC (Bacillus cereus [21]): 50 µg/mL (≈ 248 µM); MIC (Klebsiella pneumoniae [22]): 100 µg/mL (≈ 497 µM); zone of inhibition at 250 µg/disc (Klebsiella pneumoniae [23]): 9.3 mm; zone of inhibition at 250 µg/disc (Enterococcus faecalis [24]): 13.8 mm; zone of inhibition at 250 µg/disc (Candida albicans): 20.2 mm; zone of inhibition at 250 µg/disc (Clostridium perfringens [25]): 12.6 mm; zone of inhibition at 250 µg/disc (Talaromyces funiculosus): 15.4 mm; MIC (Clostridium perfringens [26]): 100 µg/mL (≈ 497 µM); zone of inhibition at 250 µg/disc (Bacillus cereus [27]): 14.6 mm; zone of inhibition at 250 µg/disc (Aspergillus fumigatus): 16.3 mm; MIC (Staphylococcus aureus [28]): 32 µg/mL (≈ 159 µM)
5 | CN(C)[C@@H]1C(O)=C(C(N)=O)C(=O)[C@@]2(O)C(O)=C3C(=O)c4c(O)cccc4[C@@](C)(O)[C@H]3C[C@@H]12 [TETRACYCLINE] | 64 (≈ 144 µM) | 8 (≈ 18 µM) | 16 (≈ 36 µM) | 32 (≈ 72 µM) | 16 (≈ 36 µM) | 128 (≈ 288 µM) | 128 (≈ 288 µM) | 64 (≈ 144 µM) | 16 (≈ 36 µM) | 16 (≈ 36 µM) | 128 (≈ 288 µM) | > 8 | 256 (≈ 576 µM) | 64 (≈ 144 µM) | 
